In brackets after ≈: the same amount, converted by molar mass. Activity calls are given as the source filed them. The rule behind the calls is not given here.
Key:
[1] = tested on: Mycobacterium tuberculosis; assay: Antitubercular activity against Mycobacterium tuberculosis H37Ra measured after 10 days by liquid broth microdilution assay; type: functional; conditions: 240 h, time 10 day
How it was run: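 Broth microdilution in 7H9 with 0.2% glycerol, 0.05% Tween 80 and 10% ADS. Mid-log cultures (OD600 0.4–0.6) were diluted to OD600 0.005 (1.0 × 10^6 CFU ml−1) and added to two-fold serial compound dilutions. Plates were incubated at 37 °C for 10 days and read visually. MIC was the lowest concentration with no turbidity.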

[2] = tested on: Mycobacterium tuberculosis; assay: Antitubercular activity against Mycobacterium tuberculosis H37Rv mc2 6230 measured after 10 days by liquid broth microdilution assay; type: functional; conditions: H37Rv mc2 6230, 240 h, time 10 day
How it was run: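 Broth microdilution in 7H9 with glycerol, ADS and 0.05% tyloxapol, supplemented with L-methionine, L-leucine (50 mg L−1 each), L-arginine (200 mg L−1) and D-pantothenate (24 mg L−1). Inoculum was diluted to OD600 0.005 (1.0 × 10^6 CFU ml−1) and added to two-fold serial dilutions. After 10 days at 37 °C, MIC was the lowest concentration without visible turbidity.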

[3] = tested on: Mycobacterium tuberculosis; assay: Antitubercular activity against Mycobacterium tuberculosis H37Ra assessed as inhibition of intracellular ATP synthesis incubated for 24 hrs by BacTiter-Glo microbial cell viability assay; type: functional, organism-based
How it was run: (§1)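 Mid-log cultures were adjusted to OD600 0.05 and exposed to compounds at 37 °C for 24 h. BacTiter-Glo reagent was then added for 12 min and luminescence was read. H37Ra and BCG were grown in 7H9 with glycerol, Tween 80 and ADS. mc2 6230 was grown with tyloxapol plus methionine, leucine, arginine and pantothenate. Values are the mean of triplicates.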

[4] = tested on: Mycobacterium tuberculosis; assay: Antitubercular activity against Mycobacterium tuberculosis H37Rv mc2 6230 assessed as inhibition of intracellular ATP synthesis incubated for 24 hrs by BacTiter-Glo microbial cell viability assay; type: functional, organism-based; conditions: H37Rv mc2 6230, 24 h; how it was run: as §1
[5] = Cytotoxicity against human HepG2 cells assessed as reduction in cell viability by MTT assay; type: toxicity, cell-based
How it was run: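 HepG2 cells in DMEM with 10% FBS, streptomycin, penicillin, 10 mM HEPES and 2 mM L-glutamine were seeded at 1 × 10^4 cells/well and incubated for 24 h (37 °C, 5% CO2). […] two-fold dilutions spanning 1000–0.48 μg ml−1 were applied. MTT (2.5 mg ml−1 in PBS) was added; formazan was dissolved in DMSO and read at 570 nm. CC50 = 50% viability loss. Triplicates.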

[6] = Selectivity index, ratio of CC50 for cytotoxicity against human HepG2 cells to MIC90 for antitubercular activity against Mycobacterium tuberculosis; type: toxicity, cell-based; conditions: read-out: Selectivity Index
How it was run: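 Selectivity index calculated as HepG2 MTT CC50 divided by MIC90.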

[7] = tested on: Mycobacterium tuberculosis; assay: Bactericidal activity against Mycobacterium tuberculosis H37Rv mc2 6230 assessed as reduction in bacterial load at 4 times MIC measured after 5 days; type: functional, organism-based; conditions: time 5.0 day
[8] = tested on: Mycobacterium tuberculosis; assay: Bactericidal activity against Mycobacterium tuberculosis H37Rv mc2 6230 assessed as reduction in bacterial load measured after 5 days; type: functional, organism-based; conditions: time 5.0 day
How it was run: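 Mid-log bacilli in supplemented 7H9 were adjusted to OD600 0.005 and exposed to a range of concentrations for 5 days at 37 °C. Cultures were 10-fold serially diluted and spotted on 7H10 agar, which was incubated for 3–4 weeks for CFU counts. MBC90 was a 90% fall from the initial inoculum. Triplicates; Student's t-test.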

SMILES | MIC90 [1] | MIC90 [2] | IC50 [3] | IC50 [4] | CC50 [5] | selectivity ratio [6] | Activity [7] | Activity [8]
O=C(CSc1nc2ccccc2s1)NC1CCCCC1 | 64 µg/mL (≈ 209 µM) | 64 µg/mL (≈ 209 µM) | 26.6 µg/mL (≈ 86.9 µM) | 40.6 µg/mL (≈ 133 µM) | – | – | – | –
O=C(CSc1nc2ccccc2c(=O)[nH]1)NC1CCCCC1 | 0.5 µg/mL (≈ 1.58 µM) | 0.5 µg/mL (≈ 1.58 µM) | 8.55 µg/mL (≈ 26.9 µM) | 2.23 µg/mL (≈ 7.01 µM) | 48.8 µg/mL (≈ 154 µM) | 391 | – | –
CO[C@H]1/C=C/O[C@@]2(C)Oc3c(C)c(O)c4c(O)c(c(/C=N/N5CCN(C)CC5)c(O)c4c3C2=O)NC(=O)/C(C)=C\C=C\[C@H](C)[C@H](O)[C@@H](C)[C@@H](O)[C@@H](C)[C@H](OC(C)=O)[C@@H]1C [RIFAMPIN] | 0.015 µg/mL (≈ 0.0182 µM) | 0.03 µg/mL (≈ 0.0365 µM) | – | – | – | – | – | –
O=C(CSc1nc2ccc(Cl)cc2s1)NC1CCCCC1 | 32 µg/mL (≈ 93.9 µM) | 16 µg/mL (≈ 46.9 µM) | 48.6 µg/mL (≈ 143 µM) | 38.2 µg/mL (≈ 112 µM) | – | – | – | –
Cc1ccc2nc(SCC(=O)NC3CCCCC3)sc2c1 | 32 µg/mL (≈ 99.8 µM) | 32 µg/mL (≈ 99.8 µM) | 14.1 µg/mL (≈ 43.9 µM) | 34.9 µg/mL (≈ 109 µM) | – | – | – | –
O=C(CSc1nc2ccc(F)cc2s1)NC1CCCCC1 | 16 µg/mL (≈ 49.3 µM) | 4 µg/mL (≈ 12.3 µM) | 36.5 µg/mL (≈ 113 µM) | 56.9 µg/mL (≈ 175 µM) | – | – | – | –
CC(C)/N=c1\cc2n(-c3ccc(Cl)cc3)c3ccccc3nc-2cc1Nc1ccc(Cl)cc1 [CLOFAZIMINE] | 0.25 µg/mL (≈ 0.528 µM) | 0.25 µg/mL (≈ 0.528 µM) | – | – | 49 µg/mL (≈ 104 µM) | 223 | – | –
CC/C(=C(\c1ccccc1)c1ccc(OCCN(C)C)cc1)c1ccccc1 [TAMOXIFEN] | – | – | – | – | 6.15 µg/mL (≈ 16.6 µM) | – | – | –
O=C(CSc1nc2ccc([N+](=O)[O-])cc2s1)NC1CCCCC1 | 16 µg/mL (≈ 45.5 µM) | 16 µg/mL (≈ 45.5 µM) | 36.3 µg/mL (≈ 103 µM) | 24.4 µg/mL (≈ 69.6 µM) | – | – | – | –
O=C(CSc1nc2ccc(Br)cc2s1)NC1CCCCC1 | 64 µg/mL (≈ 166 µM) | 32 µg/mL (≈ 83 µM) | 34.4 µg/mL (≈ 89.2 µM) | 49.8 µg/mL (≈ 129 µM) | – | – | – | –
O=C(CSc1nc2c(Br)cc(C(F)(F)F)cc2s1)NC1CCCCC1 | 64 µg/mL (≈ 141 µM) | 64 µg/mL (≈ 141 µM) | 25.7 µg/mL (≈ 56.7 µM) | 56 µg/mL (≈ 124 µM) | – | – | – | –
O=C(CSc1nc2c(Br)cc(F)cc2s1)NC1CCCCC1 | 8 µg/mL (≈ 19.8 µM) | 8 µg/mL (≈ 19.8 µM) | 18.7 µg/mL (≈ 46.3 µM) | 14.7 µg/mL (≈ 36.4 µM) | 89.4 µg/mL (≈ 222 µM) | 5.58 | Active | Dose-Dependent Effect
O=C(CSc1nc2ccc(OC(F)(F)F)cc2s1)NC1CCCCC1 | 64 µg/mL (≈ 164 µM) | 32 µg/mL (≈ 82 µM) | 23.4 µg/mL (≈ 59.9 µM) | 66.2 µg/mL (≈ 170 µM) | – | – | – | –
O=C(CSc1nc2ccc(C(F)(F)F)cc2s1)NC1CCCCC1 | 32 µg/mL (≈ 85.5 µM) | 64 µg/mL (≈ 171 µM) | 30.9 µg/mL (≈ 82.5 µM) | 51 µg/mL (≈ 136 µM) | – | – | – | –
O=C(CSc1nc2c(Br)cc(OC(F)(F)F)cc2s1)NC1CCCCC1 | 128 µg/mL (≈ 273 µM) | 128 µg/mL (≈ 273 µM) | 36.6 µg/mL (≈ 77.9 µM) | 35.8 µg/mL (≈ 76.3 µM) | – | – | – | –
CC(C)c1ccc2nc(SCC(=O)NC3CCCCC3)sc2c1 | 4 µg/mL (≈ 11.5 µM) | 4 µg/mL (≈ 11.5 µM) | 9.35 µg/mL (≈ 26.8 µM) | 9.35 µg/mL (≈ 26.8 µM) | 423 µg/mL (≈ 1210 µM) | 26.5 | Active | Dose-Dependent Effect
O=C(CSc1nc2c(ccc3ccccc32)s1)NC1CCCCC1 | 128 µg/mL (≈ 359 µM) | 128 µg/mL (≈ 359 µM) | 36.6 µg/mL (≈ 103 µM) | 33 µg/mL (≈ 92.5 µM) | – | – | – | –
NNC(=O)c1ccncc1 [ISONIAZID] | 0.015 µg/mL (≈ 0.109 µM) | 0.06 µg/mL (≈ 0.438 µM) | – | – | – | – | – | –
C=C(C)[C@H]1Cc2c(ccc3c2O[C@@H]2COc4cc(OC)c(OC)cc4[C@@H]2C3=O)O1 [ROTENONE] | > 64 µg/mL | > 64 µg/mL | – | – | – | – | – | –
Cc1cc(C)c2nc(SCC(=O)NC3CCCCC3)sc2c1 | 8 µg/mL (≈ 23.9 µM) | 8 µg/mL (≈ 23.9 µM) | 16.3 µg/mL (≈ 48.7 µM) | 16.3 µg/mL (≈ 48.7 µM) | 247 µg/mL (≈ 739 µM) | 15.4 | Active | Dose-Dependent Effect

From ChEMBL document CHEMBL5532690, “Antitubercular activity of 2-mercaptobenzothiazole derivatives targeting Mycobacterium tuberculosis type II NADH dehydrogenase” (RSC Med Chem, 2024)
